These results are taken from ChEMBL document CHEMBL1137673, “Improved synthesis of seven aromatic Baylis-Hillman adducts (BHA): evaluation against Artemia salina Leach. and Leishmania chagasi” (Eur J Med Chem, 2009).

Series [1] deals with Artemia salina (organism). Nature of the series: Toxicity in Artemia salina after 24 hrs. It counts as organism-based. To be noted: in vivo. In outline: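 Brine shrimp nauplii hatched in filtered sea water over 48 h (lamp drawing hatched shrimps through a partitioned tank), exposed to compound in DMSO/sea water in tubes for 24 h under light. Dead and surviving shrimps counted; LC50 from concentration versus lethality percentage on a probit scale. Sea water plus DMSO served as control.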

The next series concerns Leishmania amazonensis. Nature of the series: Antileishmanial activity against Leishmania amazonensis. It counts as functional, organism-based.
A further series deals with Leishmania chagasi. As to the kind of experiment: Antileishmanial activity against promastigote form of Leishmania chagasi MCAN/BR/99/JP15 after 72 hrs. It counts as functional, organism-based, MCAN/BR/99/JP. The procedure, abridged: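 Log-phase promastigotes at 1 × 10^6 parasites/mL were grown at 26 °C in Schneider's Drosophila medium with 20% FBS, with or without a range of adduct concentrations, for 72 h. Glucantime served as the reference drug. Parasites were fixed in isotonic citric acid/NaCl/formalin solution, and growth was counted by light microscopy in a Neubauer chamber. Three independent experiments were run in triplicate.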

The mark [2] stands for this setting: Leishmania chagasi, MCAN/BR/99/JP, 72 h, read-out: IC50.

`C=C(C#N)C(O)c1ccc([N+](=O)[O-])cc1` (stereo unspecified) gave an LC50 at 24 h in series [1] of 180 µM. Also, the IC50 in the series on Leishmania amazonensis was determined as 7.9 µM; in the series on Leishmania chagasi (setting [2]), 37.4 µM.
On to `C=C(C#N)C(O)c1cccnc1` (stereo unspecified), for which, in series [1], the LC50 at 24 h was determined as 555 µM. In the series with Leishmania chagasi (setting [2]), the IC50 was 36.9 µM.
In series [1], `C=C(C#N)C(O)c1ccc(Br)cc1` (stereo unspecified) registered an LC50 at 24 h of 130 µM. For the same compound, the IC50 in the series on Leishmania chagasi (setting [2]) was 25.2 µM.
For `C=C(C#N)C(O)c1cccc([N+](=O)[O-])c1` (stereo unspecified) the same measures were 471 µM and 34.6 µM.
For `C=C(C#N)C(O)c1ccccn1` (stereo unspecified) the same measures were 545 µM and 32 µM.
The compound `C=C(C#N)C(O)c1ccccc1[N+](=O)[O-]` (stereo unspecified) displayed an LC50 at 24 h in series [1] of 430 µM. Moreover, in the series on Leishmania chagasi (setting [2]), the half-maximal inhibitory concentration (IC50) is 38.8 µM.
For `C=C(C#N)C(O)c1ccncc1` (stereo unspecified) the same measures were 443 µM and 30.1 µM.
MEGLUMINE ANTIMONATE had an IC50 with Leishmania chagasi of 1620.3 µg/mL.

For orientation: LC50 means the concentration lethal to half of the exposed cells or organisms. A higher LC50 goes with lower toxicity. As a reminder, the IC50 is the point on the concentration scale where inhibition reaches its midpoint.
